This is an account of results in ChEMBL document CHEMBL4513216, “Probing the Open Global Health Chemical Diversity Library for Multistage-Active Starting Points for Next-Generation Antimalarials” (ACS Infect Dis, 2020).

This data set can be described thus: Toxicity liver stage against HepG2, at 10uM. The data set is classed as cell-based. Details: test concentration 10 uM, cell line HepG2-A16-CD81EGFP. To be noted: human, HepG2-A16-CD81EGFP cells; read-out: INHIBITION
Summed up: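 Uninfected HepG2-A16-CD81EGFP cells, 3 × 10^3 per well, 1536-well, plated on prespotted compound at 10 μM final, parasite-free screening media added to match infected plates; puromycin 10 μM positive, DMSO 0.5% negative; run in parallel with 48 h PbLuc assay at 37 °C, 5% CO2; viability by CellTiter-Glo luminescence, normalized to controls.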
For `CN(C)Cc1cc(CC2(NCc3ccccc3Cl)COC2)no1`, the cytotoxicity at 10 µM came out at 4.14%.
On to `CS(=O)(=O)NC[C@H]1Cn2c(-c3ccccc3)cnc2CO1`, for which the cytotoxicity at 10 µM was -2.96%.
Turning to `CN(CCC#N)C(=O)C(C)(C)Oc1ccc(C(N)=O)cc1`, the cytotoxicity at 10 µM came out at 0.676%.
On to `COc1ccc2c3c1CN(C(=O)N(C)C)CC3=CC(C)(C)CO2`, for which the cytotoxicity at 10 µM was 5.21%.
Consider `Cn1cc(-c2nnc3sc(C4CCC4)nn23)cn1`, for which the cytotoxicity at 10 µM is -13%.
On to `CSCCC(Nc1nc(C)cc(C)n1)C(=O)NCC1CCOCC1` (stereo not drawn), for which the cytotoxicity at 10 µM was -3.45%.
In the case of `COCCN(Cc1ccoc1)S(=O)(=O)c1ccc(OC)c(Cl)c1`, the cytotoxicity at 10 µM is 6.27%.
For the compound `Cn1cnc(S(=O)(=O)NCC(O)c2ccc3c(c2)CCO3)c1` (stereo not drawn), the cytotoxicity at 10 µM was -6.28%.
Turning to `Cn1cnc(S(=O)(=O)NCCC(O)c2ccc3c(c2)OCO3)c1` (stereo not drawn), the cytotoxicity at 10 µM is -8.71%.
To `N#Cc1ccccc1Cn1cncn1` belongs 13.1%; to `Cc1ccc(C(=O)N2C[C@H](OCc3cccnc3)[C@H]3COC[C@H]32)cn1`, -1.52%.
To `O=C1CC(c2cccs2)c2sc(C(=O)O)c(-c3ccccc3)c2N1` (stereo not drawn) belongs -1.66%; to `Cn1cc(I)c(C(=O)NC2CCCCC2)n1`, 18.1%.
Take `O=C(c1ccc(F)c(F)c1)N1CCCSCC1CN1CCCC1` (stereo not drawn): the cytotoxicity at 10 µM is -0.524%.
For `CC1CCc2nc(O)c(C(=O)NCCN(C)C)cc2C1` (stereo not drawn), the cytotoxicity at 10 µM is -13.8%.
With `CCOCCCNc1cc(C)nn2cnnc12`, the cytotoxicity at 10 µM is 2.21%.
On to `CCn1ncc(CNc2[nH]cnc3nncc2-3)c1C`, for which the cytotoxicity at 10 µM came to 2.76%.
In the case of `FC(F)(F)c1cc(-c2cccs2)nc(N2CCN3CCCC3C2)n1` (stereo not drawn), the cytotoxicity at 10 µM came to 10.7%.
As to `CC(C)(C(=O)N[C@@H]1CCC[C@@H](O)[C@@H]1O)c1cccc(F)c1`, the cytotoxicity at 10 µM was found to be 4.79%.
In the case of `CC(=O)N1CCCC(c2ccc(C(=O)NC3CCCC3)cn2)C1` (stereo not drawn), the cytotoxicity at 10 µM came to 0.692%.
As for `O=C(CC1CCCCC1)NC1CCCc2nc(N3CCOCC3)ncc21` (stereo not drawn), the cytotoxicity at 10 µM was -5.24%.
Turning to `Cc1cnn(CC(C)NCc2cc(C#N)ccc2F)c1` (stereo not drawn), the cytotoxicity at 10 µM was determined as 0.224%.
Turning to `CC(C)CC(C)(CNC(=O)c1cnccn1)NC(=O)c1cnccn1` (stereo not drawn), the cytotoxicity at 10 µM is -2.71%.
With `CCN(Cc1cc(=O)n2cc(Br)ccc2n1)C1CC1`, the cytotoxicity at 10 µM was found to be 7.95%.
Take `CS(=O)(=O)CCn1ccc(NC(=O)Cc2ccccc2Cl)n1`: the cytotoxicity at 10 µM is 13.6%.
Turning to `CN(CCc1cccs1)C(=O)Nc1ccc2c(c1)C(=O)N(C)CC2`, the cytotoxicity at 10 µM was -5.44%.
In the case of `COCCN(Cc1ccc(C)o1)C(=O)Nc1nnc2ccccn12` it was -1.59%; in that of `COc1ccc(CCNC(=O)C2CCCOC2)c(Cl)c1` (stereo not drawn), 0.0357%; in that of `Cn1c(Cl)cnc1CN1CCCC1c1ccc2c(c1)OCCO2` (stereo not drawn), -1.29%.
For `CCc1nc(C)c(C(C)N(C)CCOC)s1` (stereo not drawn), the cytotoxicity at 10 µM is -6.35%.
In the case of `COCCn1cc(C(=O)N2CCCC2c2cccs2)c2ccccc21` (stereo not drawn), the cytotoxicity at 10 µM worked out at 23.7%.
As for `CCc1noc(CS(=O)(=O)Cc2nc(Cc3ccccc3)no2)n1`, the cytotoxicity at 10 µM is 5.45%.
In the case of `CN(Cc1ccccc1)C(=O)CN1CCCCC1Cn1cncn1` (stereo not drawn) it was 10.4%.
Consider `Cc1nc(C)n(CC2CCCN2CC(=O)Nc2ccncc2)n1` (stereo not drawn), for which the cytotoxicity at 10 µM is -1.73%.
For the compound `CN(Cc1ccccc1)CC(C)(C)NC(=O)c1cnns1`, the cytotoxicity at 10 µM was -3.67%.
As to `C=C(C)CN(CC)Cc1nc(C2CC2)no1`, the cytotoxicity at 10 µM was -7.51%.
Regarding `NC(=O)C1CCN(CC(=O)N2CCCC2c2ccsc2)CC1` (stereo not drawn), the cytotoxicity at 10 µM is -11.4%.
For `Cc1nc(CNC(=O)NC2CCN(c3ncccc3Cl)C2)no1` (stereo not drawn), the cytotoxicity at 10 µM is 11.9%.
In the case of `Cn1ncnc1CNC1CCCc2cc(F)ccc21` (stereo not drawn), the cytotoxicity at 10 µM was -5.62%.
Take `CC(NCc1ccc(F)cc1)c1ccc(S(C)(=O)=O)cc1` (stereo not drawn): the cytotoxicity at 10 µM turned out to be 12.6%.
Regarding `CN(Cc1cc(F)ccc1F)CC(C)(CO)CO`, the cytotoxicity at 10 µM was -5.38%.
In the case of `CCCN(CCc1cccc(F)c1)c1ccc2nnnn2n1`, the cytotoxicity at 10 µM worked out at 1.44%.
As to `COCCn1ccc(NC(=O)Nc2cccnc2)n1`, the cytotoxicity at 10 µM was -12.3%.
With `COc1ccc(CCN2CCN(C(=O)c3scnc3C)CC2)cc1`, the cytotoxicity at 10 µM is -8.31%.
`Cc1noc(C)c1CN1CCC2(CC1)NC(=O)CC2c1ccncc1` (stereo not drawn): the cytotoxicity at 10 µM stood at 0.635%.
Regarding `Cc1cnc(N2CCn3cc(CNC(=O)CC4CC4)nc3C2)nc1`, the cytotoxicity at 10 µM came to 12.3%.
On to `COCCC(=O)N1CC[C@@H](N(C)C)[C@@H]1Cc1ccccc1`, for which the cytotoxicity at 10 µM was -5.05%.
Regarding `Cc1ccccc1[C@@H]1CN(Cc2nc3ncccn3n2)C[C@H]1C(=O)O`, the cytotoxicity at 10 µM was -6.55%.
In the case of `CCCNc1ncc(CN2CCN(C)C(=O)C2C)cn1` (stereo not drawn) it was 12.9%; in that of `Cc1cc(-c2cc(S(=O)(=O)N3C[C@H](C4CC4)[C@@H](N)C3)c(C)s2)[nH]n1`, 2.47%; in that of `Cc1cc(C)nc(N2CCC(C(=O)O)(n3ccc(C(C)(C)C)n3)CC2)n1`, -5.6%.
As to `FC(F)(F)CCc1ccnc(N2CCN(Cc3ccccn3)CC2)n1`, the cytotoxicity at 10 µM is -27%.
Consider `CN1CCC(c2nnc(CN3CCCCC3)n2C)CC1`, for which the cytotoxicity at 10 µM was determined as 16.4%.
In the case of `COc1ccc(F)cc1NC(=O)NCC1(C)COC1` it was 6.26%.
As for `N#Cc1cccc(CN2C(=O)C3(CCNCC3)Nc3ccccc32)c1`, the cytotoxicity at 10 µM is 0.529%.
For `COc1cccn(CC(=O)N(C)CCCOc2c(C)cccc2C)c1=O`, the cytotoxicity at 10 µM came to 5.27%.
As to `O=C(N[C@@H]1CCNC[C@H]1O)c1ccc(F)c(F)c1`, the cytotoxicity at 10 µM worked out at 5.79%.
As for `CCC(CO)N(Cc1ccco1)Cc1c(C)nn(C)c1Cl` (stereo not drawn), the cytotoxicity at 10 µM is 7.4%.
As for `Cc1nc(C)c(C)c(N2CCC(O)(c3ccc(F)cc3)CC2)n1`, the cytotoxicity at 10 µM is -6.08%.
`Cc1nn(C)c(Oc2ccc(Cl)cc2)c1CN1CC[C@H](CO)[C@@H](O)C1`: the cytotoxicity at 10 µM is -10.5%.
For the compound `CCN(Cc1cc(Cl)c(O)c(OC)c1)Cc1nc(COC)no1`, the cytotoxicity at 10 µM came out at 1.29%.
To `CC(C)(C)c1ncc(S(C)(=O)=O)c(C2CCCNC2)n1` (stereo not drawn) belongs -12.7%; to `COc1cccc2ccc(CN3CCN(c4ccncc4)CC3)nc12`, -1.36%.
In the case of `CN1CCN(C(=O)N2CCCC(c3nccn3CC3CCC3)C2)CC1` (stereo not drawn), the cytotoxicity at 10 µM came out at 6.64%.
To `COCC[C@]1(O)CCN(CC(=O)NCc2ccccn2)C[C@H]1C` belongs 7.8%.
Regarding `COCCN(C)Cc1cc(Cl)ccc1OCC(O)CN1CCCCCC1` (stereo not drawn), the cytotoxicity at 10 µM was found to be 1.76%.
To `OCc1ccc(CN2CCC(n3cc(-c4ccsc4)nn3)CC2)o1` belongs 6.77%.
Consider `Cc1nc2sccn2c1C(=O)N1CCn2nc(C(=O)NC3CC3)cc2C1`, for which the cytotoxicity at 10 µM stood at 9.63%.
On to `COc1ccccc1OC1(C(=O)O)CCN(c2cc(C)nc(C)c2)CC1`, for which the cytotoxicity at 10 µM came to 2.65%.
On to `O=C(NC(CO)CO)c1coc(COc2cccc(F)c2)n1`, for which the cytotoxicity at 10 µM came out at 12.5%.
To `COc1ccc(C(=O)C2CCCN(CCCn3cccn3)C2)c(OC)c1` (stereo not drawn) belongs -12.2%; to `CC(C)c1nc2c(n1C)CCN(Cc1nc(-c3ccoc3)no1)C2`, -2.06%; to `Cc1ccc(C(=O)NS(=O)(=O)c2cc(Br)ccc2C)c(=O)[nH]1`, -2.27%.
For `Cc1oc(C)c(C(=O)NCc2ccccc2CN(C)C)c1C`, the cytotoxicity at 10 µM was -16.9%.
Regarding `Nc1nccnc1C(=O)NCCCNc1ccc(C(F)(F)F)cn1`, the cytotoxicity at 10 µM is -8.16%.
For the compound `CC(Cn1cccn1)NCc1ccc(Cl)s1` (stereo not drawn), the cytotoxicity at 10 µM was -8.12%.
Turning to `CCc1noc(CN2CCN(C(=O)COC)CC2)n1`, the cytotoxicity at 10 µM was -8.09%.
For `CCOCc1ccc(CNC(=O)N2CCC(C(N)=O)C2)cc1` (stereo not drawn), the cytotoxicity at 10 µM is -11.4%.
Turning to `Cc1ccccc1C(=O)NCCCN1CCc2ccccc2C1`, the cytotoxicity at 10 µM is -16.5%.
Regarding `Cc1cnn(CC2CCCN2Cc2noc(C(C)C)n2)c1` (stereo not drawn), the cytotoxicity at 10 µM was -1.67%.
To `CC(NCc1cc(F)ccc1F)c1ccc(OCC(=O)NC2CC2)cc1` (stereo not drawn) belongs -13.2%; to `CC(=O)N1CCCN(C(=O)NCc2ccc(Cl)s2)CC1`, -4.02%.
To `Cn1ccc(C(=O)N2CCN(CC(O)C(C)(C)C)CC2)cc1=O` (stereo not drawn) belongs 2.76%; to `CCn1nc2c(cc1=O)CN(Cc1nnc(C3CC3)o1)CC2`, -16.2%.
For `Cn1nc2c(cc1=O)CN(Cc1nc(C3CC3)no1)CC2`, the cytotoxicity at 10 µM was -10.8%.
Turning to `CC(C)C(Sc1nnnn1C1CC1)C(=O)NCc1cccnc1` (stereo not drawn), the cytotoxicity at 10 µM is -0.267%.
On to `c1cc(-c2noc(CN3CCn4c(nnc4C4CC4)C3)n2)co1`, for which the cytotoxicity at 10 µM was -0.986%.
On to `Cn1cnnc1CNC(=O)Nc1cc(C(F)(F)F)c[nH]c1=O`, for which the cytotoxicity at 10 µM is -3.2%.
For the compound `CC(C)c1nnc2n1CCN(C(=O)CN1CCc3sccc3C1)C2`, the cytotoxicity at 10 µM was -4.97%.
For the compound `Cc1nc(C)n(CC2CCCN2CCCOc2ccc(F)cc2)n1` (stereo not drawn), the cytotoxicity at 10 µM was -6.72%.
On to `CN(C)CC1CN(Cc2coc(-c3ccccc3Cl)n2)CCO1` (stereo not drawn), for which the cytotoxicity at 10 µM was -1.15%.
As for `O=C(c1cnc(C2CC2)s1)N1CCCCC1Cn1cccn1` (stereo not drawn), the cytotoxicity at 10 µM came to 2.43%.
To `COc1ccc(C)cc1CN1CCCC1Cn1nc(C)nc1C` (stereo not drawn) belongs 6.57%; to `Cc1n[nH]c(=O)c2c(NC(=O)CN3CCC(O)CC3)oc(C)c12`, 1.17%; to `CNC(=O)[C@@H](CC(C)C)N1CCC[C@H]1C(=O)N(C)Cc1ccccc1`, 6.14%.
With `O=C(c1ccco1)N1C[C@H]2CCCN(CC3CC3)[C@H]2C1`, the cytotoxicity at 10 µM came out at 2.36%.
On to `CN1CCO[C@@H]2CN(S(=O)(=O)c3ccccc3)C[C@@H]2C1`, for which the cytotoxicity at 10 µM worked out at 0.93%.
As for `CN(C)C(=O)c1n[nH]c2c1CN(CC1CCCCC1)C2`, the cytotoxicity at 10 µM came out at 2.86%.
